Article PMC6587326 (Obesity Science & Practice, 2019)

Experiments:
[1] = type: in vivo, Male Sprague Dawley rats; conditions: anaesthetized rats, s.c. 20 μL insulin aspart/iomeprol 80/20; p < 0.001
How it was run: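 Male rats on a high-fat diet (60% fat from weaning to 22 weeks, then 45%) or a low-fat diet (10% fat), aged 36–38 weeks, were isoflurane-anaesthetized. They received 20 μL test insulin mixed 80/20 with iomeprol s.c. in the neck or flank. μCT scans ran to 13 min (neck) or 17 min (flank). Tail blood was taken at 5 and 15 min and measured by luminescent oxygen channelling immunoassay. Three (neck) or four (flank) repeats per rat; mean ± SEM.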

[2] = Insulin absorption upon s.c. neck dosing in HFD and LFD rats; type: in vivo, Male Sprague Dawley rats; conditions: 12 nmol, HFD n = 22, LFD n = 10, p < 0.01
How it was run: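 Rats aged 33–34 weeks, fed a high-fat (60% fat to 22 weeks, then 45%) or low-fat (10% fat) diet from weaning, received 12 nmol test insulin (20 μL) s.c. in the neck. Sublingual-vein blood was drawn at 5, 15 and 60 min, and plasma levels were measured by luminescent oxygen channelling immunoassay. Each rat was dosed five times; mean ± SEM.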

## insulin aspart
[1]
  mean insulin concentration at 5 and 15 min, flank compared with neck dosing: significantly lower
[2]
  area under the curve (AUC0–60 min), HFD compared with LFD group: reduced
